The list is not random: actives were taken first. Their share in the collection is about 0.79%.
bIAP act = bovine intestinal alkaline phosphatase activators, primary screen, biochemical, bovine IAP, CDP-star luminescence; purified bovine IAP, 30 min; stronger effect = higher value; fold of DMSO-control signal, blank-subtracted; activation factor at 20 µM; AID 1016, 2008; hit rate 0.17% among 200,000;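 active = activation factor of 2 or more at 20 µM, a signal rise over negative controls twice the positive control's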
bIAP inh = bovine intestinal alkaline phosphatase inhibitors, primary screen, selectivity assay for TNAP inhibitor project, biochemical, bovine IAP, CDP-star luminescence; purified bovine IAP, 30 min; inhibition, % at 20 µM; alkaline phosphatase, intestinal [Bos taurus]; AID 1019, 2008; 190,000 tested, under 10 active;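 active = over 50% inhibition of intestinal alkaline phosphatase at 20 µM in the single-dose screen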
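System: purified bovine intestinal alkaline phosphatase (IAP) enzyme; Input: IAP diluted 1/65,000,000 in the well; Measured by: CDP-star luminescence signal; Compound dosing: 20 µM single dose; Incubation: 30 min reaction at room temperature.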
hIAP inh = human IAP inhibitors, primary screen, biochemical, luminescence, uHTS | Intestinal-type alkaline phosphatase (Homo sapiens), P09923 | purified IAP, CDP-Star luminescence, 30 min | inhibition, % at 10 µM | hit rate 0.12% among 330,000;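 active = inhibition reaching a set limit with compound at 10 µM in the primary screen, cut at about 35% in these data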;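 note: plate controls were DMSO wells with enzyme for no effect and no-enzyme buffer wells for full effect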
Target sequence (P09923 whole entry, looked up): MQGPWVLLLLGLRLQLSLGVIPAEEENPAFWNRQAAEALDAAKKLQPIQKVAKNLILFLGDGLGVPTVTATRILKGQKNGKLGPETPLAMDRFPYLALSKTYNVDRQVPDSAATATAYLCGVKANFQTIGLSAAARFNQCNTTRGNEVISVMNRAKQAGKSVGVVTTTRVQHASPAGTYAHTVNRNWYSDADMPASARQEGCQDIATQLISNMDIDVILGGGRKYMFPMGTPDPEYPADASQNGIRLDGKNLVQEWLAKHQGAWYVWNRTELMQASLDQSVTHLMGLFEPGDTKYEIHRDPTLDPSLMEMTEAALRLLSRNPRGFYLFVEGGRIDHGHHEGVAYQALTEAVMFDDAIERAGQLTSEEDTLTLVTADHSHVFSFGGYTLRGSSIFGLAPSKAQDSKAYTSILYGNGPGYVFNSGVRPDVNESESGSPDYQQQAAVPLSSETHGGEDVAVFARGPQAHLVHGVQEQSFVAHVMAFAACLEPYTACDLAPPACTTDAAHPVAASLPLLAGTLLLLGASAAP
mIAP act = activators of mouse IAP, primary screen, biochemical, luminescence, uHTS. intestinal alkaline phosphatase [Mus musculus]. muIAP, CDP-Star luminescence, 30 min; stronger effect = higher value; 1 = vehicle-only enzyme signal, 0 = enzyme-free wells. activation factor at 10 µM. hit rate 0.24% among 330,000. AID 2805, 2010;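 active = activation factor of at least 2 at 20 µM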
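System: Mouse IAP enzyme | Also added: CDP-Star substrate | Dosing: Compounds dispensed in DMSO | Schedule: 30 min enzyme-substrate-compound incubation at room temperature | Technique: Chemiluminescence readout | Control set: DMSO-only wells and no-enzyme negative control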
hIAP activ = human IAP activators, primary screen, biochemical, luminescence, uHTS. Intestinal-type alkaline phosphatase (Homo sapiens), P09923. purified human IAP, CDP-Star luminescence, 30 min; stronger effect = higher value; 1 = vehicle-only enzyme, 0 = enzyme-free background. activation factor at 10 µM. hit rate 0.16% among 330,000. AID 2524, 2010;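 active = activation factor of the enzyme at least 2-fold when tested at 20 µM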
mIAP block = inhibitors of mouse IAP, primary screen, biochemical, luminescence, uHTS; hit rate 0.2% among 330,000; purified mouse IAP, CDP-Star luminescence, 30 min; intestinal alkaline phosphatase [Mus musculus]; AID 2806, 2010; inhibition, % at 10 µM;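 active = inhibition of at least 40% at 10 µM in the primary screen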;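 note: plate controls were DMSO with enzyme for no effect and no enzyme wells for full effect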
* = called active by the depositor; i = inactive; x = no result given.

SMILES | bIAP act | bIAP inh | hIAP inh | mIAP act | hIAP activ | mIAP block
O=C1S/C(=C\C=C\c2ccco2)C(=O)N1c1ccccc1 | 1 | 3 | 27 | 0.24 | 0.73 | 76*
O=S(=O)(Nc1ccc2c(c1)OCCO2)c1cccs1 | 0.9 | 9 | 5 | 1.1 | 0.95 | -9
O=C(N/N=C/c1ccc(Cl)cc1Cl)C1CCN(c2ncc(C(F)(F)F)cc2Cl)CC1 | 1 | 2 | x | x | x | x
Cc1ccc(C(C)NC(=S)NCc2ccc(F)cc2)c(C)c1 (stereo not drawn) | x | x | -36 | 2.1* | 1.4 | -114
C=C(Br)Cn1c(CC)nc2ccccc21 | 0.8 | 17 | 14 | 0.92 | 0.86 | 8
O=c1[nH]c2ccc(S(=O)(=O)N3CCN(c4ccc(F)cc4)CC3)cc2o1 | x | x | 0 | 0.81 | 1 | 19
C[C@@H]1CCC2[C@](C)(CO)[C@@H](O)CC[C@]2(C)[C@@]12C[C@](CO)(CC(=O)O)CO2 (stereo partly drawn) | x | x | -10 | 0.99 | 1.1 | 1
COCCN(C(=O)c1ccco1)c1nnc(-c2ccc(OC)c(OC)c2)s1 | 0.8 | 21 | 6 | 0.92 | 0.94 | 8
CCc1cc(Cn2nc(-c3ccccc3)cc2C(=O)NCc2ccc(C)cc2)on1 | x | x | 23 | 3.3* | 0.77 | -233
O=C(Nc1nc(-c2ccc(Cl)cc2)cs1)NC1CCCCC1 | 1 | 4 | 7 | 3.7* | 0.93 | -269
CCCCc1ccc(NC(=S)NCc2ccc(OC)cc2)cc1 | 1 | 1 | -11 | 2.5* | 1.1 | -155
N#C/C(=C(/O)COC(=O)CSc1ccc2ccccc2c1)c1nc2ccccc2[nH]1 | 0.6 | 43 | -143 | 0.78 | 2.4* | 22
COCC(C)NS(=O)(=O)c1ccc(C(=O)NC(Cc2ccccc2)c2ccccc2)cc1 (stereo not drawn) | x | x | 0 | 2.1* | 1 | -106
Cc1cc(-c2c(C)[nH]n(-c3ccc(Cl)cc3)c2=O)n[nH]1 | 1.1 | -14 | -14 | 0.98 | 1.1 | 2
Cc1cc(/C=N/n2cnnc2)c(C)n1-c1ccc(Cl)cc1 | 0.9 | 10 | -1 | 1 | 1 | 0
Cc1ccc(S(=O)(=O)N2CCCCC2)cc1NC(=O)C1CC(=O)N(Cc2ccccc2)C1 (stereo not drawn) | 0.9 | 11 | -5 | 1 | 1.1 | -4
O=C1/C(=C/c2ccc(N3CCOCC3)o2)SC(=Nc2ccccc2)N1CCc1c[nH]c2ccccc12 | 0.6 | 40 | 43* | 0.88 | 0.57 | 12
FC(F)(F)c1cccc(NC(=S)NCc2ccc(Cl)cc2)c1 | 0.9 | 10 | -6 | 2.7* | 1.1 | -170
CN(CC(=O)NCc1cccnc1)S(=O)(=O)c1ccccc1 | x | x | -5 | 0.96 | 1 | 4
NC(=O)N\N=C/C=C/C=C/c1ccc(F)cc1 | x | x | -14 | 1.2 | 1.1 | -17
Cc1cc(OCCCCCn2ccnc2)cc(C)c1Cl | 68* | i | -53 | 1.1 | 1.5 | -11
COc1cccc(/C=N/n2c(-c3n[nH]c4c3CCC4)n[nH]c2=S)c1O | 0.9 | 7 | 2 | 0.78 | 0.98 | 22
CSCCC(NS(=O)(=O)c1ccccc1F)C(=O)N1CCCCCC1 (stereo not drawn) | x | x | -20 | 1.1 | 1.2 | -5
O=C(NCc1ccccc1)NCC12CC3CC(CC(C3)C1)C2 | 1 | -1 | -21 | 2.1* | 1.2 | -111
